From ChEMBL document CHEMBL1649569, “oqxAB encoding a multidrug efflux pump in human clinical isolates of Enterobacteriaceae” (2009)
In brackets after ≈: the same amount, converted by molar mass.

Legend:
Klebsiella pneumoniae [1] = experiment: Antibacterial activity against Klebsiella pneumoniae isolate 4-38 harboring aac(6')Ib-cr gene by Etest method
Klebsiella pneumoniae [2] = experiment: Antibacterial activity against Klebsiella pneumoniae isolate 6-49 by Etest method
Klebsiella pneumoniae [3] = experiment: Antibacterial activity against Klebsiella pneumoniae isolate 4-13 harboring aac(6')Ib-cr gene by Etest method
Klebsiella pneumoniae [4] = experiment: Antibacterial activity against Klebsiella pneumoniae isolate 4-39 by Etest method
Klebsiella pneumoniae [5] = experiment: Antibacterial activity against Klebsiella pneumoniae isolate 5-22 by Etest method
Escherichia coli [6] = experiment: Antibacterial activity against Escherichia coli isolate 1-12 by Etest method
Klebsiella pneumoniae [7] = experiment: Antibacterial activity against Klebsiella pneumoniae isolate 2-54 by Etest method
Escherichia coli [8] = experiment: Antibacterial activity against Escherichia coli isolate 4-78 by Etest method
Klebsiella pneumoniae [9] = experiment: Antibacterial activity against Klebsiella pneumoniae isolate 3-45 by Etest method
Escherichia coli [10] = experiment: Antibacterial activity against Escherichia coli isolate 4-69 by Etest method
Escherichia coli [11] = experiment: Antibacterial activity against Escherichia coli isolate 5-56 by Etest method
Klebsiella pneumoniae [12] = experiment: Antibacterial activity against Klebsiella pneumoniae isolate 5-80 by Etest method
Escherichia coli [13] = experiment: Antibacterial activity against Escherichia coli isolate 5-59 harboring qepA gene by Etest method
Klebsiella pneumoniae [14] = experiment: Antibacterial activity against Klebsiella pneumoniae isolate 6-49 by broth dilution method; assay type: functional
Outline: (§1)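 Clinical isolates tested by broth dilution in LB broth, with the MIC read as the end-point.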

Klebsiella pneumoniae [15] = experiment: Antibacterial activity against Klebsiella pneumoniae isolate 3-45 by broth dilution method; assay type: functional; outline: as §1
Enterobacter cloacae [16] = experiment: Antibacterial activity against Enterobacter cloacae isolate 1-39 by broth dilution method; assay type: functional; outline: as §1
Klebsiella pneumoniae [17] = experiment: Antibacterial activity against Klebsiella pneumoniae isolate 2-54 by broth dilution method; assay type: functional; outline: as §1
Enterobacter cloacae [18] = experiment: Antibacterial activity against Enterobacter cloacae isolate 1-3 by broth dilution method; assay type: functional; outline: as §1
Klebsiella pneumoniae [19] = experiment: Antibacterial activity against Klebsiella pneumoniae isolate 5-80 by broth dilution method; assay type: functional; outline: as §1
Klebsiella pneumoniae [20] = experiment: Antibacterial activity against Klebsiella pneumoniae isolate 5-22 by broth dilution method; assay type: functional; outline: as §1
Escherichia coli [21] = experiment: Antibacterial activity against Escherichia coli isolate 1-12 by broth dilution method; assay type: functional; outline: as §1
Escherichia coli [22] = experiment: Antibacterial activity against Escherichia coli isolate 4-78 by broth dilution method; assay type: functional
Outline: (§2)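 MIC by broth dilution in LB broth against human clinical Enterobacteriaceae isolates, with strains characterised by PCR for oqxA/oqxB and other plasmid-mediated quinolone resistance genes.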

Enterobacter cloacae [23] = experiment: Antibacterial activity against Enterobacter cloacae isolate 1-26 by broth dilution method; assay type: functional; outline: as §1
Klebsiella pneumoniae [24] = experiment: Antibacterial activity against Klebsiella pneumoniae isolate 4-39 by broth dilution method; assay type: functional; outline: as §1
Enterobacter cloacae [25] = experiment: Antibacterial activity against Enterobacter cloacae isolate 6-4 by broth dilution method; assay type: functional; outline: as §1
Klebsiella pneumoniae [26] = experiment: Antibacterial activity against Klebsiella pneumoniae isolate 4-13 harboring aac(6')Ib-cr gene by broth dilution method; assay type: functional; outline: as §2
Klebsiella pneumoniae [27] = experiment: Antibacterial activity against Klebsiella pneumoniae isolate 4-38 harboring aac(6')Ib-cr gene by broth dilution method; assay type: functional; outline: as §2
Klebsiella pneumoniae [28] = experiment: Antibacterial activity against Klebsiella pneumoniae isolate 3-51 by broth dilution method; assay type: functional; outline: as §1
Escherichia coli [29] = experiment: Antibacterial activity against azide-resistant Escherichia coli J53 by broth dilution method
Klebsiella pneumoniae [30] = experiment: Antibacterial activity against Klebsiella pneumoniae isolate 1-68 by broth dilution method; assay type: functional; outline: as §1
Escherichia coli [31] = experiment: Antibacterial activity against Escherichia coli isolate 5-65 by broth dilution method; assay type: functional; outline: as §2
Escherichia coli [32] = experiment: Antibacterial activity against Escherichia coli isolate 5-59 harboring qepA gene by broth dilution method; assay type: functional; outline: as §2
Enterobacter cloacae [33] = experiment: Antibacterial activity against Enterobacter cloacae isolate 1-40 by broth dilution method; assay type: functional; outline: as §1
Escherichia coli [34] = experiment: Antibacterial activity against Escherichia coli isolate 5-56 by broth dilution method; assay type: functional; outline: as §2
Escherichia coli [35] = experiment: Antibacterial activity against Escherichia coli isolate 4-69 by broth dilution method; assay type: functional; outline: as §2
Enterobacter cloacae [36] = experiment: Antibacterial activity against Enterobacter cloacae isolate 4-11 by broth dilution method; assay type: functional; outline: as §1
Escherichia coli [37] = experiment: Antibacterial activity against Escherichia coli isolate 4-67 by broth dilution method; assay type: functional; outline: as §2
Escherichia coli [38] = experiment: Antibacterial activity against Escherichia coli ATCC 25922 by broth dilution method; assay type: functional

**Q.** What does the source list for `O=C(O)c1cn(C2CC2)c2cc(N3CCNCC3)c(F)cc2c1=O` [CIPROFLOXACIN]?
**A.** MIC (Klebsiella pneumoniae [1]): > 32 µg/mL; MIC (Klebsiella pneumoniae [2]): > 32 µg/mL; MIC (Klebsiella pneumoniae [3]): > 32 µg/mL; MIC (Klebsiella pneumoniae [4]): 0.064 µg/mL (≈ 0.193 µM); MIC (Klebsiella pneumoniae [5]): 0.064 µg/mL (≈ 0.193 µM); MIC (Escherichia coli [6]): > 32 µg/mL; MIC (Klebsiella pneumoniae [7]): 0.023 µg/mL (≈ 0.0694 µM); MIC (Escherichia coli [8]): > 32 µg/mL; MIC (Klebsiella pneumoniae [9]): 0.023 µg/mL (≈ 0.0694 µM); MIC (Escherichia coli [10]): > 32 µg/mL; MIC (Escherichia coli [11]): > 32 µg/mL; MIC (Klebsiella pneumoniae [12]): 3 µg/mL (≈ 9.05 µM); MIC (Escherichia coli [13]): > 32 µg/mL

**Q.** Which results are given for `Cc1c(C(=O)NCCO)[n+]([O-])c2ccccc2[n+]1[O-]` [OLAQUINDOX]?
**A.** MIC (Klebsiella pneumoniae [14]): > 256 µg/mL; MIC (Klebsiella pneumoniae [15]): 16 µg/mL (≈ 60.8 µM); MIC (Enterobacter cloacae [16]): 128 µg/mL (≈ 486 µM); MIC (Klebsiella pneumoniae [17]): 8 µg/mL (≈ 30.4 µM); MIC (Enterobacter cloacae [18]): 64 µg/mL (≈ 243 µM); MIC (Klebsiella pneumoniae [19]): > 256 µg/mL; MIC (Klebsiella pneumoniae [20]): 8 µg/mL (≈ 30.4 µM); MIC (Escherichia coli [21]): 256 µg/mL (≈ 972 µM); MIC (Escherichia coli [22]): 16 µg/mL (≈ 60.8 µM); MIC (Enterobacter cloacae [23]): 128 µg/mL (≈ 486 µM); MIC (Klebsiella pneumoniae [24]): 16 µg/mL (≈ 60.8 µM); MIC (Enterobacter cloacae [25]): 16 µg/mL (≈ 60.8 µM); MIC (Klebsiella pneumoniae [26]): > 256 µg/mL; MIC (Klebsiella pneumoniae [27]): > 256 µg/mL; MIC (Klebsiella pneumoniae [28]): 16 µg/mL (≈ 60.8 µM); MIC (Escherichia coli [29]): 8 µg/mL (≈ 30.4 µM); MIC (Klebsiella pneumoniae [30]): 8 µg/mL (≈ 30.4 µM); MIC (Escherichia coli [31]): 16 µg/mL (≈ 60.8 µM); MIC (Escherichia coli [32]): 16 µg/mL (≈ 60.8 µM); MIC (Enterobacter cloacae [33]): 128 µg/mL (≈ 486 µM); MIC (Escherichia coli [34]): 16 µg/mL (≈ 60.8 µM); MIC (Escherichia coli [35]): 16 µg/mL (≈ 60.8 µM); MIC (Enterobacter cloacae [36]): 32 µg/mL (≈ 122 µM); MIC (Escherichia coli [37]): 16 µg/mL (≈ 60.8 µM); MIC (Escherichia coli [38]): 8 µg/mL (≈ 30.4 µM)
